In brackets after ≈: the same amount, converted by molar mass. Activity calls are given as the source filed them. The calls are words filed in the database; no cut-off is given here.
Experiments:
[1] = Ratio of fCmax in NMRI mouse at 76 mg/kg administered every 2 hrs to MIC for Staphylococcus aureus E19977; format: functional
In short: (§1)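 Free Cmax/MIC was modelled, not measured. Single-dose subcutaneous plasma curves from NMRI mice were projected to the multiple-dose regimens. Free fraction came from a square-root fit of unbound fraction versus total concentration. Binding was measured by ultrafiltration of mouse plasma spiked with 10–400 mg/liter and held 1 h at 37°C. MIC was for strain E19977.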

[2] = Ratio of fAUC (24 hrs) in NMRI mouse at 76 mg/kg administered every 2 hrs to MIC for Staphylococcus aureus E19977; format: functional
In short: (§2)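 Modeled free AUC over 24 h divided by the MIC, not measured directly. Single subcutaneous DCX doses were given to NMRI mice, and plasma was assayed by S. lutea bioassay. Noncompartmental analysis used trapezoidal mean points plus a fitted monoexponential extrapolated to 24 h. Free fraction came from a square-root fit to plasma ultrafiltration binding (10–400 mg/liter spike, 1 h, 37°C). The MIC was measured by broth microdilution at pH 7.4.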

Staphylococcus aureus [3] = assay: Bacteriostatic activity against Staphylococcus aureus E19977 infected in human THP-1 cells at MIC after 5 hrs; format: functional, organism-based
In short: (§3)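 Human THP-1 macrophages were infected with opsonized S. aureus at 4 bacteria per macrophage for 45 min. Non-phagocytized bacteria were removed by washing and a brief incubation in PBS with gentamicin 50 mg/liter. Cells were then incubated up to 24 h with DCX over a wide range of extracellular concentrations. The read-out was Δlog CFU per mg cell protein versus time zero (n = 3), with sigmoidal fitting and Cstatic by interpolation.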

Staphylococcus aureus [4] = assay: Bacteriostatic activity against Staphylococcus aureus E19977 infected in human THP-1 cells after 24 hrs; format: functional; in short: as §3
Mus musculus [5] = species: Mus musculus; assay: Protein binding in NMRI mouse at 270 mg/l by ultrafiltration; format: ADME, organism-based; conditions: in vivo
In short: (§4)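 Plasma binding was measured by ultrafiltration. EDTA blood from healthy mice, or from NMRI mice infected intraperitoneally for 6 h with E19977, was spiked with DCX at 10–400 mg/liter, with PBS controls. Samples were held 1 h at 37°C, then centrifuged through 30-kDa filters at 3,000 × g for 8 min at 37°C. Total and filtrate drug were measured by S. lutea bioassay.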

Staphylococcus aureus [6] = assay: Bactericidal activity against Staphylococcus aureus E19977 infected in human THP1 cells assessed as log reduction in bacterial count at 100 times MIC after 24 hrs by time-kill assay; format: functional, THP-1
In short: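 Intracellular model in THP-1 macrophages: opsonized S. aureus was added at 4 bacteria per macrophage for 45 min. Non-phagocytized bacteria were removed by washing and brief PBS incubation with gentamicin (50 mg/liter). Cells were then incubated up to 24 h with a wide range of extracellular dicloxacillin concentrations. Result is change in log₁₀ CFU per mg cell protein from time zero. n = 3.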

[7] = Ratio of fAUC (24 hrs) in NMRI mouse at 30 mg/kg administered every 2 hrs to MIC for Staphylococcus aureus E19977; format: functional; in short: as §2
[8] = Ratio of fCmax in NMRI mouse at 80 mg/kg to MIC for Staphylococcus aureus E19977
[9] = Ratio of fAUC (24 hrs) in NMRI mouse at 120 mg/kg administered every 24 hrs to MIC for Staphylococcus aureus E19977; format: functional
In short: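 Free-drug AUC24/MIC was modelled for repeated subcutaneous regimens. Single-dose NMRI plasma concentration-time curves were combined with the best-fitting square-root expression for the concentration-dependent free fraction. The result was divided by the E19977 MIC.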

[10] = Ratio of fCmax in NMRI mouse at 200 mg/kg administered every 6 hrs to MIC for Staphylococcus aureus E19977; format: functional; in short: as §1
Staphylococcus aureus [11] = assay: Antimicrobial activity against Staphylococcus aureus E19977 by broth microdilution method at pH 5.4
Mus musculus [12] = species: Mus musculus; assay: Protein binding in NMRI mouse infected with Staphylococcus aureus E19977 at 10 mg/l by ultrafiltration; format: ADME, organism-based; conditions: in vivo; in short: as §4
Staphylococcus aureus [13] = assay: Bactericidal activity against Staphylococcus aureus E19977 infected in human THP-1 cells assessed as log change in bacterial count after 24 hrs; format: functional; in short: as §3
Staphylococcus aureus [14] = assay: Bactericidal activity against Staphylococcus aureus ATCC 25923 assessed as log reduction in bacterial count at 10 times MIC after 24 hrs by time-kill assay; format: functional
In short: (§5)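 Broth time-kill: MSSA at 10⁶ CFU/ml exposed to a wide range of dicloxacillin concentrations. CFU counted after 5 and 24 h and expressed as change in log₁₀ CFU/ml from time zero. Multiples refer to the MIC by CLSI microdilution at pH 7.4. n = 3.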

Staphylococcus aureus [15] = assay: Bactericidal activity against Staphylococcus aureus ATCC 25923 infected in human THP-1 cells assessed as log change in bacterial count after 24 hrs; format: functional; in short: as §3
[16] = fT>MIC in Staphylococcus aureus E19977 infected NMRI mouse at 340 mg/kg administered every 24 hrs
[17] = Cmax in NMRI mouse at 30 mg/kg, sc; format: ADME, organism-based; design: dose 30 mg/kg, route subcutaneous; conditions: in vivo
In short: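 Single subcutaneous dicloxacillin doses were given to NMRI mice. EDTA plasma was assayed by microbiological bioassay with S. lutea ATCC 9391 (detection limit 1.5 mg/liter, linear to 100 mg/liter, CV ~5%). Cmax was obtained by noncompartmental analysis.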

[18] = Ratio of fCmax in NMRI mouse at 120 mg/kg administered every 6 hrs to MIC for Staphylococcus aureus E19977; format: functional; in short: as §1
Staphylococcus aureus [19] = assay: Bactericidal activity against Staphylococcus aureus E19977 assessed as log reduction in bacterial count at 100 times MIC after 5 hrs by time-kill assay; format: functional; in short: as §5
Staphylococcus aureus [20] = assay: Antimicrobial activity against Staphylococcus aureus E19977 after 24 hrs; format: functional, organism-based; conditions: E19977, 24 h
In short: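 Extracellular broth time- and concentration-kill test. The inoculum was ~10⁶ CFU/ml, exposed to a wide range of DCX concentrations, with CFU counted after 5 and 24 h. The read-out was Δlog CFU/ml versus time zero (mean ± SD, n = 3). A sigmoidal fit with slope 1 gave Emax and EC50. Cstatic was read by graphical interpolation as the concentration giving no change from the inoculum.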

Staphylococcus aureus [21] = assay: Bactericidal activity against Staphylococcus aureus ATCC 25923 assessed as log reduction in bacterial count at 10 times MIC after 5 hrs by time-kill assay; format: functional; in short: as §5
[22] = fT>MIC in Staphylococcus aureus E19977 infected NMRI mouse at 200 mg/kg administered every 4 hrs; format: functional
In short: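 Calculated percentage of 24 h at steady state that free plasma DCX exceeds the strain MIC (microdilution, pH 7.4). Concentrations were simulated from single subcutaneous dose plasma curves in NMRI mice (S. lutea bioassay), adjusted with a square-root model of concentration-dependent free fraction from ultrafiltration. The regimen was dosed subcutaneously in mice infected intraperitoneally with 10^7.4 CFU, and peritoneal CFU were read after 24 h of therapy.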

Mus musculus [23] = species: Mus musculus; assay: Protein binding in NMRI mouse at 400 mg/l by ultrafiltration; format: ADME, organism-based; conditions: in vivo; in short: as §4
Mus musculus [24] = species: Mus musculus; assay: Protein binding in NMRI mouse at 180 mg/l by ultrafiltration; format: ADME, organism-based; conditions: in vivo; in short: as §4
[25] = Ratio of fCmax in NMRI mouse at 340 mg/kg administered every 24 hrs to MIC for Staphylococcus aureus E19977

Structure (SMILES): Cc1onc(-c2c(Cl)cccc2Cl)c1C(=O)N[C@@H]1C(=O)N2[C@@H]1SC(C)(C)[C@@H]2C(=O)O [DICLOXACILLIN]
- Ratio [1]: 28.18
- fAUC/MIC [2]: 227.43 h
- Activity (Staphylococcus aureus [3]): Active
- Activity (Staphylococcus aureus [4]): 0.89 mg/L
- Activity (Mus musculus [5]): 84.9%
- FC (Staphylococcus aureus [6]): <1
- fAUC/MIC [7]: 39.32 h
- Ratio [8]: 30.64
- fAUC/MIC [9]: 43.95 h
- Ratio [10]: 101.92
- MIC (Staphylococcus aureus [11]): 0.125 µg/mL (≈ 0.266 µM)
- Activity (Mus musculus [12]): 93.6%
- Emax (Staphylococcus aureus [13]): -1.01 deltalog10CFU/ml
- FC (Staphylococcus aureus [14]): 3
- Emax (Staphylococcus aureus [15]): -1.19 deltalog10CFU/ml
- fT>MIC [16]: 17.78%
- Cmax [17]: 36000 ng/mL
- Ratio [18]: 61.6
- FC (Staphylococcus aureus [19]): <1
- EC50 (Staphylococcus aureus [20]): 0.5 µg/mL (≈ 1.06 µM)
- FC (Staphylococcus aureus [21]): <1
- fT>MIC [22]: 86.25%
- Activity (Mus musculus [23]): 83.7%
- Activity (Mus musculus [24]): 87.2%
- Ratio [25]: 233.35

Source: ChEMBL document CHEMBL1255483, “Intra- and extracellular activities of dicloxacillin against Staphylococcus aureus in vivo and in vitro” (Antimicrob Agents Chemother, 2010)
